Measurements from ChEMBL document CHEMBL3045743, “Synthesis and herbicidal activity of isoindoline-1,3-dione substituted benzoxazinone derivatives containing a carboxylic ester group” (J Agric Food Chem, 2009).

What was measured:
[1] = tested on: Digitaria sanguinalis; test: Post-emergence herbicidal activity against Digitaria sanguinalis(hairy crabgrass) assessed as growth inhibition at 15 g.a.i./ha applied at one-leaf stage measured after 15 days; format: functional; settings: 360 h, read-out: GI
Summary of the method: (§1)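 Pot-grown weeds sown 5 mm deep in greenhouse clay soil (pH 6.5, 1.7% organic matter, CEC 12.9 cmol/kg) at 22-25 °C. Stock diluted with water and sprayed post-emergence: dicots at 2-leaf stage, monocots at 1-leaf stage. Untreated and DMF solvent controls were included. % growth inhibition was scored visually versus untreated controls after 15 days. Triplicates averaged.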

[2] = (§2) Phytotoxicity against Gossypium (cotton) assessed as growth inhibition at 300 g.a.i/ha pre-emergent application measured after 15 days by greenhouse crop selectivity assay; format: organism-based; settings: in vivo, 300 g.a.i/ha, read-out: GI
Summary of the method: (§3)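 Pre-emergence greenhouse crop selectivity test on pot-grown plants in clay soil (pH 6.5, 1.7% organic matter, 37.5% clay, CEC 12.9 cmol/kg). Stock solutions were diluted with water and applied at 300, 150, 75 or 37.5 g a.i./ha, in triplicate. After 15 days, phytotoxicity was scored visually against untreated controls as % crop growth inhibition, averaged over the triplicates.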

[3] = tested on: Chenopodium album; test: Post-emergence herbicidal activity against Chenopodium album assessed as growth inhibition at 7.5 g.a.i./ha applied at two-leaf stage measured after 15 days; format: functional; settings: 360 h, read-out: GI; summary of the method: as §1
[4] = tested on: Setaria viridis; test: Pre-emergence herbicidal activity against Setaria viridis (green foxtail) assessed as growth inhibition at 75 g.a.i./ha applied 24 hr after seeds were sown measured after 15 days; format: functional; settings: read-out: GI
Summary of the method: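 Preliminary pre-emergence screen at a single rate of 75 g a.i./ha. Stock diluted with water and sprayed on greenhouse pots 24 h after seeds were sown 5 mm deep in clay soil (pH 6.5, 1.7% organic matter); grown at 22-25 °C. Untreated and DMF solvent controls included; triplicate. Visual % growth inhibition vs untreated after 15 days, averaged and banded (>80% top band).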

[5] = tested on: Triticum aestivum; test: Phytotoxicity against Triticum aestivum (wheat) assessed as growth inhibition at 7.5 to 60 g.a.i/ha post-emergent application measured after 15 days by greenhouse crop selectivity assay; format: organism-based; settings: in vivo, other, 360 h
Summary of the method: (§4)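 Postemergence crop selectivity test on pot-grown plants in a greenhouse, in clay soil (pH 6.5, 1.7% organic matter, CEC 12.9 cmol/kg). Stock was diluted with water and sprayed at 60, 30, 15 or 7.5 g a.i./ha, in triplicate. Growth inhibition was rated visually against untreated controls after 15 days and given as the triplicate mean percentage.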

[6] = tested on: Arachis hypogaea; test: Phytotoxicity against Arachis hypogaea (peanut) assessed as growth inhibition at 150 g.a.i/ha pre-emergent application measured after 15 days by greenhouse crop selectivity assay; format: organism-based; settings: in vivo, other, 360 h; summary of the method: as §3
[7] = tested on: Chenopodium album; test: Post-emergence herbicidal activity against Chenopodium album assessed as growth inhibition at 15 g.a.i./ha applied at two-leaf stage measured after 15 days; format: functional; settings: 360 h, read-out: GI; summary of the method: as §1
[8] = Phytotoxicity against Oryza sativa (rice) assessed as growth inhibition at 75 g.a.i/ha pre-emergent application measured after 15 days by greenhouse crop selectivity assay; format: organism-based, L.; settings: in vivo, 75 g.a.i/ha, read-out: GI; summary of the method: as §3
[9] = tested on: Zea mays; test: Phytotoxicity against Zea mays (maize) assessed as growth inhibition at 37.5 g.a.i/ha pre-emergent application measured after 15 days by greenhouse crop selectivity assay; format: organism-based; settings: in vivo, other, 360 h; summary of the method: as §3
[10] = tested on: Brassica rapa subsp. oleifera; test: Phytotoxicity against Brassica rapa subsp. oleifera assessed as growth inhibition at 7.5 to 60 g.a.i/ha post-emergent application measured after 15 days by greenhouse crop selectivity assay; format: organism-based; settings: in vivo, other, 360 h; summary of the method: as §4
[11] = tested on: Amaranthus spinosus; test: Post-emergence herbicidal activity against Amaranthus spinosus assessed as growth inhibition at 37.5 g.a.i./ha applied at two-leaf stage measured after 15 days; format: functional; settings: 360 h, read-out: GI; summary of the method: as §1
[12] = Phytotoxicity against Oryza sativa (rice) assessed as growth inhibition at 37.5 g.a.i/ha pre-emergent application measured after 15 days by greenhouse crop selectivity assay; format: organism-based, L.; settings: in vivo, 37.5 g.a.i/ha, read-out: GI; summary of the method: as §3
[13] = Phytotoxicity against Oryza sativa (rice) assessed as growth inhibition at 300 g.a.i/ha pre-emergent application measured after 15 days by greenhouse crop selectivity assay; format: organism-based, L.; settings: in vivo, read-out: GI; summary of the method: as §3
[14] = tested on: Amaranthus spinosus; test: Pre-emergence herbicidal activity against Amaranthus spinosus assessed as growth inhibition at 7.5 g.a.i./ha applied 24 hr after seeds were sown measured after 15 days; format: functional; settings: read-out: GI
Summary of the method: (§5)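 Weeds sown 5 mm deep in pots of greenhouse clay soil (pH 6.5, 37.5% clay, CEC 12.9 cmol/kg) and grown at 22-25 °C. Water-diluted formulation was applied pre-emergence 24 h after sowing. Untreated and DMF solvent controls were included. Growth inhibition was visually rated in % against untreated controls after 15 days, as the mean of triplicates.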

[15] = Phytotoxicity against Oryza sativa (rice) assessed as growth inhibition at 150 g.a.i/ha pre-emergent application measured after 15 days by greenhouse crop selectivity assay; format: organism-based, L.; settings: in vivo, read-out: GI; summary of the method: as §3
[16] = tested on: Gossypium; test: Phytotoxicity against Gossypium (cotton) assessed as growth inhibition at 7.5 to 60 g.a.i/ha post-emergent application measured after 15 days by greenhouse crop selectivity assay; format: organism-based; settings: in vivo, other, 360 h; summary of the method: as §4
[17] = tested on: Echinochloa crus-galli; test: Pre-emergence herbicidal activity against Echinochloa crus-galli (barnyard grass) assessed as growth inhibition at 7.5 g.a.i./ha applied 24 hr after seeds were sown measured after 15 days; format: functional; settings: read-out: GI; summary of the method: as §5
[18] = (§6) Phytotoxicity against Triticum aestivum (wheat) assessed as growth inhibition at 75 g.a.i/ha pre-emergent application measured after 15 days by greenhouse crop selectivity assay; format: organism-based; settings: in vivo, 75 g.a.i/ha, read-out: GI; summary of the method: as §3
[19] = tested on: Setaria viridis; test: Post-emergence herbicidal activity against Setaria viridis (green foxtail) assessed as growth inhibition at 15 g.a.i./ha applied at one-leaf stage measured after 15 days; format: functional; settings: 360 h, read-out: GI; summary of the method: as §1
[20] = tested on: Echinochloa crus-galli; test: Post-emergence herbicidal activity against Echinochloa crus-galli (barnyard grass) assessed as growth inhibition at 37.5 g.a.i./ha applied at one-leaf stage measured after 15 days; format: functional; settings: 360 h, read-out: GI; summary of the method: as §1
[21] = tested on: Amaranthus spinosus; test: Post-emergence herbicidal activity against Amaranthus spinosus assessed as growth inhibition at 15 g.a.i./ha applied at two-leaf stage measured after 15 days; format: functional; settings: 360 h, read-out: GI; summary of the method: as §1
[22] = tested on: Gossypium; test: Phytotoxicity against Gossypium (cotton) assessed as growth inhibition at 37.5 g.a.i/ha pre-emergent application measured after 15 days by greenhouse crop selectivity assay; format: organism-based; settings: in vivo, other, 360 h; summary of the method: as §3
[23] = tested on: Chenopodium album; test: Pre-emergence herbicidal activity against Chenopodium album assessed as growth inhibition at 75 g.a.i./ha applied 24 hr after seeds were sown measured after 15 days; format: functional; settings: read-out: GI; summary of the method: as §5
[24] = tested on: Amaranthus spinosus; test: Pre-emergence herbicidal activity against Amaranthus spinosus assessed as growth inhibition at 15 g.a.i./ha applied 24 hr after seeds were sown measured after 15 days; format: functional; settings: read-out: GI; summary of the method: as §5
[25] = (§7) Phytotoxicity against Zea mays (maize) assessed as growth inhibition at 300 g.a.i/ha pre-emergent application measured after 15 days by greenhouse crop selectivity assay; format: organism-based; settings: in vivo, 300 g.a.i/ha, read-out: GI; summary of the method: as §3
[26] = tested on: Echinochloa crus-galli; test: Pre-emergence herbicidal activity against Echinochloa crus-galli (barnyard grass) assessed as growth inhibition at 15 g.a.i./ha applied 24 hr after seeds were sown measured after 15 days; format: functional; settings: read-out: GI; summary of the method: as §5
[27] = tested on: Glycine max; test: Phytotoxicity against Glycine max (soybean) assessed as growth inhibition at 75 g.a.i/ha pre-emergent application measured after 15 days by greenhouse crop selectivity assay; format: organism-based; settings: in vivo, other, 360 h; summary of the method: as §3
[28] = tested on: Glycine max; test: Phytotoxicity against Glycine max (soybean) assessed as growth inhibition at 150 g.a.i/ha pre-emergent application measured after 15 days by greenhouse crop selectivity assay; format: organism-based; settings: in vivo, other, 360 h; summary of the method: as §3
[29] = tested on: Gossypium; test: as §2; format: organism-based; settings: in vivo, other, 360 h; summary of the method: as §3
[30] = tested on: Triticum aestivum; test: as §6; format: organism-based; settings: in vivo, other, 360 h; summary of the method: as §3
[31] = tested on: Zea mays; test: as §7; format: organism-based; settings: in vivo, other, 360 h; summary of the method: as §3

Structure (SMILES) | inhibition of growth at 15 g/ha [1] [%] | inhibition of growth at 7.5 g/ha [3] [%] | inhibition of growth at 75 g/ha [4] [%] | Activity [5] | growth inhibition (GI) [6] | inhibition of growth at 15 g/ha [7] [%] | growth inhibition (GI) [9] | Activity [10] | inhibition of growth at 37.5 g/ha [11] [%] | inhibition at 360 h [13] [%] | inhibition of growth at 7.5 g/ha [14] [%] | inhibition at 360 h [15] [%] | Activity [16] | inhibition of growth at 7.5 g/ha [17] [%] | inhibition of growth at 15 g/ha [19] [%] | inhibition of growth at 37.5 g/ha [20] [%] | inhibition of growth at 15 g/ha [21] [%] | growth inhibition (GI) [22] | inhibition of growth at 75 g/ha [23] [%] | inhibition of growth at 15 g/ha [24] [%] | also measured
C#CCN1C(=O)COc2cc(F)c(N3C(=O)C4=C(CCCC4)C3=O)cc21 [FLUMIOXAZIN] | 90 | 100 | > 80 | Toxic | Not Active | 100 | Not Active | Toxic | 100 | > 10 | 100 | > 10 | Toxic | 0 | 90 | 80 | 100 | Not Active | > 80 | 100 | inhibition at 360 h [2]: > 10%; inhibition at 360 h [8]: > 10%; inhibition at 360 h [12]: > 10%; inhibition at 360 h [18]: > 10%; inhibition at 360 h [25]: > 10%; inhibition of growth at 15 g/ha [26]: 50%
COC(=O)C(C)N1C(=O)C(C)Oc2cc(F)c(N3C(=O)C4=C(CCCC4)C3=O)cc21 (stereo not drawn) | 20 | 100 | > 80 | Toxic | Not Active | 100 | Not Active | Toxic | 100 | > 10 | 100 | > 10 | Toxic | 0 | 50 | 50 | 100 | Not Active | > 80 | 100 | inhibition at 360 h [2]: > 10%; growth inhibition (GI) [27]: Not Active; inhibition at 360 h [8]: > 10%; growth inhibition (GI) [28]: Not Active; inhibition at 360 h [12]: > 10%; inhibition at 360 h [18]: > 10%; inhibition at 360 h [25]: > 10%; inhibition of growth at 15 g/ha [26]: 10%
CCOC(=O)C(CC)N1C(=O)C(C)Oc2cc(F)c(N3C(=O)C4=C(CCCC4)C3=O)cc21 (stereo not drawn) | 50 | 100 | > 80 | Toxic | Not Active | 100 | Not Active | Toxic | 100 | > 10 | 100 | > 10 | Toxic | 0 | 30 | 50 | 100 | Not Active | > 80 | 100 | growth inhibition (GI) [29]: Not Active; growth inhibition (GI) [27]: Not Active; growth inhibition (GI) [28]: Not Active; growth inhibition (GI) [30]: Not Active; growth inhibition (GI) [31]: Not Active; inhibition of growth at 15 g/ha [26]: 0%
CCOC(=O)C(C)N1C(=O)C(C)Oc2cc(F)c(N3C(=O)C4=C(CCCC4)C3=O)cc21 (stereo not drawn) | 30 | 100 | > 80 | Toxic | Not Active | 100 | Not Active | Toxic | 100 | > 10 | 90 | > 10 | Toxic | 0 | 30 | 50 | 100 | Not Active | > 80 | 95 | growth inhibition (GI) [29]: Not Active; growth inhibition (GI) [27]: Not Active; inhibition at 360 h [8]: > 10%; growth inhibition (GI) [28]: Not Active; inhibition at 360 h [12]: > 10%; growth inhibition (GI) [30]: Not Active; growth inhibition (GI) [31]: Not Active; inhibition of growth at 15 g/ha [26]: 10%
